Holding throughout (type): cell membranes
Test [1] has as its target T1, Cholecystokinin receptor type A (Cavia porcellus, UniProt Q63931).
T1 sequence (Q63931 whole entry): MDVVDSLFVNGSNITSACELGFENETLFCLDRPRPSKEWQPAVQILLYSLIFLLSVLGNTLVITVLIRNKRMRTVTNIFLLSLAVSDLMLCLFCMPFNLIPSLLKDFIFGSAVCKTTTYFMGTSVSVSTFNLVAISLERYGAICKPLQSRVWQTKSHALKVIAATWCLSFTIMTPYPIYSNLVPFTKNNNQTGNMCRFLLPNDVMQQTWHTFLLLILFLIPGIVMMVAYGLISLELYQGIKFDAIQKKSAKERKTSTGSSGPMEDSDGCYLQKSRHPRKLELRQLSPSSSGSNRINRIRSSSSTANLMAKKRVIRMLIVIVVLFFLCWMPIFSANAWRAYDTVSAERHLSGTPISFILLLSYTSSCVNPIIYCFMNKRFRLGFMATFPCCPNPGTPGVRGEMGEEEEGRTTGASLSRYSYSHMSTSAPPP
The test can be described thus: Affinity of compound on binding of [3H]pCCK-8 to the cholecystokinin type A receptor in guinea pig pancreatic membrane. The method, boiled down: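 Competition binding on guinea pig pancreatic membranes (0.2 mg protein/mL) using [3H]pCCK8 at 0.2 nM. Nonspecific binding defined with 1 μM CCK8. Reaction stopped by filtration over BSA-precoated GF/B filters and counted. KI derived by Cheng-Prusoff.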

Test [2] deals with T1, Cholecystokinin receptor type A. The test can be described thus: Displacement of [3H]-pCCK-8 from cholecystokinin-A receptor in guinea pig pancreatic membrane. In outline:
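Competition binding on guinea pig pancreatic membranes (0.2 mg protein/mL) using [3H]pCCK8 at 0.2 nM. Reaction stopped by filtration over BSA-precoated GF/B filters and counted. KI derived by Cheng-Prusoff.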
In general terms: Loss of bound radioactivity is the signal in a displacement assay; it reports binding, not function.

For test [3], the target named is T2, Gastrin/cholecystokinin type B receptor (Rattus norvegicus, UniProt P30553).
T2 sequence (P30553 whole entry): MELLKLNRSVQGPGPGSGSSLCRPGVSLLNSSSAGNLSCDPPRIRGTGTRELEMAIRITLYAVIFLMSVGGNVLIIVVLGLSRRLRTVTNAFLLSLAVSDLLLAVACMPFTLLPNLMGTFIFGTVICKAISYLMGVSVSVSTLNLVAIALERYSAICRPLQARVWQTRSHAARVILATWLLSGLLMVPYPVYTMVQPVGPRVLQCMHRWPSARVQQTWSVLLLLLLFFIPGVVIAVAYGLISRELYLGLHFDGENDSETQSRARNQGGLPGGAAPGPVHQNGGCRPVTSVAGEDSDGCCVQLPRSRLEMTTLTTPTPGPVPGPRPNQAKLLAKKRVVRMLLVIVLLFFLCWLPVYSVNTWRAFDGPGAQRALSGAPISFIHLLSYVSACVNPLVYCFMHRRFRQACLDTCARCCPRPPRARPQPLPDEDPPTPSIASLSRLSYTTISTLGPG
Description: Affinity of compound on binding of [3H]pCCK-8 to the cholecystokinin type B receptor in rat brain membrane. The method, boiled down:
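Brain membranes (0.6 mg protein/mL; rat or guinea pig) incubated with 0.2 nM [3H]pCCK8 in 50 mM Tris-HCl pH 7.4, 5 mM MgCl2, 0.2 mg/mL bacitracin, 60 min at 25 °C. Filtered on BSA-precoated GF/B filters and counted. KI by Cheng-Prusoff; mean ± SEM of three experiments, each in triplicate.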

SMILES strings stand for the structures. Non-standard residues stand in square brackets, D forms with d. Residues, ends and D or L forms follow the SMILES beside them. *: point of attachment. NMe1Nal = CN[C@@H](Cc1cccc2ccccc12)C(=O)O; NMeW = CN[C@@H](Cc1c[nH]c2ccccc12)C(=O)O; 1Nal = N[C@@H](Cc1cccc2ccccc12)C(=O)O; 2Nal = N[C@@H](Cc1ccc2ccccc2c1)C(=O)O; Chg = N[C@H](C(=O)O)C1CCCCC1; Phg = N[C@H](C(=O)O)c1ccccc1; Nle = CCCC[C@H](N)C(=O)O; OtBu = CC(C)(C)O*

In general, Ki refers to the equilibrium dissociation constant of an inhibitor or competing ligand from its target. A high value points to weaker binding. Take `CN(C(=O)[C@H](Cc1ccccc1)NC(=O)[C@H](CC(=O)O)NC(=O)[C@@H](N)Cc1ccccc1)[C@H](Cc1c[nH]c2ccccc12)C(=O)OC(C)(C)C`: the Ki in test [1] is 8000 nM.
`CN(C(=O)[C@H](Cc1ccccc1)NC(=O)[C@H](CC(=O)O)NC(=O)[C@@H](N)Cc1ccccc1)[C@@H](Cc1c[nH]c2ccccc12)C(=O)OC(C)(C)C` returned an inhibition constant Ki in test [1] of 3200 nM.
For `CN(C(=O)[C@@H](NC(=O)[C@H](CC(=O)O)NC(=O)[C@@H](N)Cc1cccc2ccccc12)c1ccccc1)[C@@H](Cc1c[nH]c2ccccc12)C(=O)OC(C)(C)C` (H-[1Nal]D[Phg][NMeW]-OtBu), the inhibition constant (Ki) in test [2] worked out at 830 nM.
Still for that read-out and setting: with `CC(C)(C)OC(=O)[C@H](Cc1c[nH]c2ccccc12)NC(=O)[C@@H](NC(=O)[C@H](CC(=O)O)NC(=O)[C@@H](N)Cc1cccc2ccccc12)C1CCCCC1` (H-[1Nal]D[Chg]W-OtBu) the figure was 1400 nM; with `CC(C)(C)OC(=O)[C@H](Cc1c[nH]c2ccccc12)NC(=O)[C@@H](NC(=O)[C@H](CC(=O)O)NC(=O)[C@@H](N)Cc1cccc2ccccc12)c1ccccc1` (H-[1Nal]D[Phg]W-OtBu), 990 nM; with `CCCC[C@H](NC(=O)[C@H](CC(=O)O)NC(=O)[C@@H](N)Cc1ccccc1)C(=O)N(C)[C@@H](Cc1c[nH]c2ccccc12)C(=O)OC(C)(C)C` (H-FD[Nle][NMeW]-OtBu), above 5000 nM.
With `CCCC[C@H](NC(=O)[C@H](CC(=O)O)NC(=O)[C@@H](N)Cc1ccccc1)C(=O)N[C@H](Cc1c[nH]c2ccccc12)C(=O)OC(C)(C)C` (stereo in doubt; 13), the Ki in test [2] is 1100 nM.
Still for that read-out and setting: with `CCCC[C@H](NC(=O)[C@H](CC(=O)O)NC(=O)[C@H](Cc1cccc2ccccc12)N(C)C)C(=O)N(C)[C@@H](Cc1c[nH]c2ccccc12)C(=O)OC(C)(C)C` the figure was 520 nM; with `CCCC[C@H](NC(=O)[C@H](CC(=O)O)NC(=O)[C@@H](N)Cc1ccc2ccccc2c1)C(=O)N(C)[C@@H](Cc1c[nH]c2ccccc12)C(=O)OC(C)(C)C` (H-[2Nal]D[Nle][NMeW]-OtBu), 4200 nM.
The same measure, in the same setting: under `CC(C)(C)OC(=O)[C@H](Cc1c[nH]c2ccccc12)NC(=O)[C@H](Cc1ccccc1)NC(=O)[C@H](CC(=O)O)NC(=O)[C@@H](N)Cc1cccc2ccccc12` (H-[1Nal]DFW-OtBu) stands 2400 nM.
In test [1], `CN(C(=O)[C@@H](NC(=O)[C@H](CC(=O)O)NC(=O)[C@@H](N)Cc1cccc2ccccc12)C1CCCCC1)[C@@H](Cc1c[nH]c2ccccc12)C(=O)OC(C)(C)C` (H-[1Nal]D[Chg][NMeW]-OtBu) came in with an inhibitory constant (Ki) of 2100 nM.
Consider `CN(C(=O)[C@H](Cc1ccccc1)NC(=O)[C@H](CC(=O)O)NC(=O)[C@@H](N)Cc1cccc2ccccc12)[C@@H](Cc1c[nH]c2ccccc12)C(=O)OC(C)(C)C` (H-[1Nal]DF[NMeW]-OtBu), for which the inhibition constant Ki in test [2] was 3500 nM.
For `CN(C)[C@@H](Cc1cccc2ccccc12)C(=O)N[C@@H](CC(=O)O)C(=O)N[C@H](C(=O)N[C@@H](Cc1c[nH]c2ccccc12)C(=O)OC(C)(C)C)c1ccccc1`, the Ki amounted to 1000 nM in test [2] and 51 nM in test [3].
`CN(C)[C@@H](Cc1cccc2ccccc12)C(=O)N[C@@H](CC(=O)O)C(=O)N[C@H](C(=O)N[C@@H](Cc1c[nH]c2ccccc12)C(=O)OC(C)(C)C)C1CCCCC1` showed a Ki in test [2] of 5400 nM.
Same read-out and setting: with `CCCC[C@H](NC(=O)[C@H](CC(=O)O)NC(=O)[C@@H](N)Cc1cccc2ccccc12)C(=O)N(C)[C@@H](Cc1c[nH]c2ccccc12)C(=O)OC(C)(C)C` the figure was 1200 nM; with `CCCC[C@H](NC(=O)[C@H](CC(=O)O)NC(=O)[C@@H](N)Cc1cccc2ccccc12)C(=O)N(C)[C@H](Cc1c[nH]c2ccccc12)C(=O)OC(C)(C)C`, 6300 nM; with `CCCC[C@H](NC(=O)[C@H](CC(=O)O)NC(=O)[C@H](Cc1cccc2ccccc12)NC)C(=O)N(C)[C@@H](Cc1c[nH]c2ccccc12)C(=O)OC(C)(C)C` (H-[NMe1Nal]D[Nle][NMeW]-OtBu), 1200 nM.

Source of the values: ChEMBL document CHEMBL1126667, “CCK-B agonist or antagonist activities of structurally hindered and peptidase-resistant Boc-CCK4 derivatives” (J Med Chem, 1993).
